# Measurements published in ChEMBL document CHEMBL2424547, “Synthesis and biological analysis of benzazol-2-yl piperazine sulfonamides as 11β-hydroxysteroid dehydrogenase 1 inhibitors” (Bioorg Med Chem Lett, 2013).
# Active and inactive are the calls of the source. The rule behind the calls is not given here.
# How the values were obtained:
# Format in all cases: cell-based
# [1] = molecular target: T1, 11-beta-hydroxysteroid dehydrogenase type 2 (Homo sapiens) (UniProt P80365); assay: Inhibition of human 11beta-HSD2 expressed in HEK293 cells assessed as [1,2,6,7-3H]-cortisol oxidation to [1,2-3H]-cortisone at 20 uM after 10 mins in presence of NAD+
# T1 sequence (whole entry): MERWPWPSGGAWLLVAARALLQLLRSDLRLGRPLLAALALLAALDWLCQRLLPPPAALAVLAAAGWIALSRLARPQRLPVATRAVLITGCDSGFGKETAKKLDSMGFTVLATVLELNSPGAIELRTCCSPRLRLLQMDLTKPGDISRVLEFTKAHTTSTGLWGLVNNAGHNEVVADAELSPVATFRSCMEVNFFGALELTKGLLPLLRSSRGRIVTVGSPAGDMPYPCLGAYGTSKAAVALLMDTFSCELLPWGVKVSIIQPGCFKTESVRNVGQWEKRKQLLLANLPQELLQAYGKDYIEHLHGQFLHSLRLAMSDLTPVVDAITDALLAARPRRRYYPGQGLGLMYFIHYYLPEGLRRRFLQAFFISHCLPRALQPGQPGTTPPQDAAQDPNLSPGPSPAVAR
# [2] = molecular target: T2, 11-beta-hydroxysteroid dehydrogenase 1 (Homo sapiens, UniProt P28845); assay: Inhibition of human 11beta-HSD1 expressed in HEK293 cells assessed as [1,2-3H]-cortisone reduction […] measured as residual activity at 20 uM after 10 mins relative to control in presence of NADPH
# In short: (§1)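 Cell-free 11β-HSD1 activity assay. Compounds were first screened at a single 20 µM concentration, and IC50 values were then determined for selected compounds. Values are mean ± SD from at least three independent experiments.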
# Target sequence in this assay (P28845 whole entry, looked up): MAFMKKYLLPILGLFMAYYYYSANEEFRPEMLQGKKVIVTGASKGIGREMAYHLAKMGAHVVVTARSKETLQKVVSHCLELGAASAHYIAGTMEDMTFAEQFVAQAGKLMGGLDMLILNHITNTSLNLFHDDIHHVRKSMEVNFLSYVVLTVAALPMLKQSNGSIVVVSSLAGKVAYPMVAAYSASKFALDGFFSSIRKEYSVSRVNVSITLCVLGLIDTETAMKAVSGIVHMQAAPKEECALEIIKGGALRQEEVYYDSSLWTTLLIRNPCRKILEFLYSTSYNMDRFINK
# [3] = molecular target: T2, 11-beta-hydroxysteroid dehydrogenase 1; assay: Inhibition of human 11beta-HSD1 expressed in HEK293 cells assessed as [1,2-3H]-cortisone reduction […] after 10 mins in presence of NADPH; in short: as §1
# Target sequence in this assay (P28845 whole entry): as the sequence (P28845 whole entry, looked up) above
# [4] = molecular target: T2, 11-beta-hydroxysteroid dehydrogenase 1; assay: Inhibition of human 11beta-HSD1 expressed in HEK293 cells assessed as [1,2-3H]-cortisone reduction […] measured as residual activity after 10 mins relative to control in presence of NADPH; in short: as §1
# Target sequence in this assay (P28845 whole entry, looked up): as above
inhibition [1],Activity [2] [%],IC50 ([3]; read-out: IC50) [µM],IC50 ([3]; hek293),Activity [4] [%],SMILES
inactive,90,–,–,–,Cn1c(N2CCN(S(=O)(=O)c3ccc(C(=O)NO)cc3)CC2)nc2ccccc21
inactive,65,–,–,–,Cc1ccc(C(=O)N2CCN(c3nc4ccccc4[nH]3)CC2)cc1
inactive,–,6.4,–,–,Cn1c(N2CCN(S(=O)(=O)c3ccccc3)CC2)nc2ccccc21
inactive,–,–,ND(Insoluble),18,CC(C)(C)c1ccc(S(=O)(=O)N2CCN(c3nc4ccccc4o3)CC2)cc1
inactive,–,4.8,–,–,Cn1c(N2CCN(S(=O)(=O)c3ccc(C(C)(C)C)cc3)CC2)nc2ccccc21
inactive,89,–,–,–,Cc1ccc(S(=O)(=O)N2CCN(c3nc4ccccc4s3)CC2)cc1
inactive,90,–,–,–,Cn1c(N2CCN(S(=O)(=O)c3ccc(C(=O)O)cc3)CC2)nc2ccccc21
inactive,–,27.2,–,–,COc1ccc(S(=O)(=O)N2CCN(c3nc4ccccc4n3C)CC2)cc1[N+](=O)[O-]
inactive,50,–,–,–,Cc1ccc(S(=O)(=O)N2CCN(c3nc4ccccc4[nH]3)CC2)cc1
inactive,75,–,–,–,Cn1c(N2CCN(S(=O)(=O)c3cccc(C(=O)O)c3)CC2)nc2ccccc21
inactive,–,18.5,–,–,COc1ccc(S(=O)(=O)N2CCN(c3nc4ccccc4n3C)CC2)cc1OC
inactive,–,4.2,–,–,COc1ccc(S(=O)(=O)N2CCN(c3nc4ccccc4n3C)CC2)cc1
inactive,–,0.7,–,–,Cc1ccc(S(=O)(=O)N2CCN(c3nc4ccccc4n3C)CC2)cc1
inactive,60,–,–,–,Cn1c(N2CCN(S(=O)(=O)c3cccc(C(=O)NO)c3)CC2)nc2ccccc21
